Active and inactive are the calls of the source. The rule behind the calls is not given here.
Tests used:
[1] = Inhibition of Wnt3A/beta-catenin signaling in HEK293 cells at 5 uM after 24 hrs by firefly/renilla dual luciferase reporter gene assay relative to vehicle-treated control; format: cell-based; design: scale not given: the % may be the effect or the level left; conditions: Homo sapiens
Outline: (§1)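 HEK293T cells were co-transfected with TOPglow (or FOPglow) plus pCMV Renilla. At 20 h they were reseeded at 18×10^3/well and treated for 24 h with Wnt-3A conditioned medium (from L-Wnt-3A cells) plus analogs (0.01–20 µM; DMSO ≤0.1%). Firefly/Renilla dual-luciferase ratios were expressed as % of DMSO under Wnt-3A. EC50 was taken from sigmoidal concentration–response fits; three independent experiments.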

[2] = Inhibition of Wnt3A/beta-catenin signaling in HEK293 cells at 1 uM after 24 hrs by firefly/renilla dual luciferase reporter gene assay relative to vehicle-treated control; format: cell-based; design: scale not given: the % may be the effect or the level left; conditions: Homo sapiens; outline: as §1
[3] = Inhibition of Wnt3A/beta-catenin signaling in HEK293 cells at 20 uM after 24 hrs by firefly/renilla dual luciferase reporter gene assay relative to vehicle-treated control; format: cell-based; design: scale not given: the % may be the effect or the level left; conditions: Homo sapiens; outline: as §1
[4] = Inhibition of Wnt3A/beta-catenin signaling in HEK293 cells at 10 uM after 24 hrs by firefly/renilla dual luciferase reporter gene assay relative to vehicle-treated control; format: cell-based; design: scale not given: the % may be the effect or the level left; conditions: Homo sapiens; outline: as §1
[5] = Inhibition of Wnt3A/beta-catenin signaling in human U2OS cells assessed as reduction in nuclear beta-catenin accumulation at 5 uM after 24 hrs by Western blot analysis; format: cell-based
Outline: (§2)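 U2OS cells were pretreated with analogs for 24 h, and cytoplasmic and nuclear fractions were prepared for β-catenin immunoblotting. α-Tubulin (cytoplasmic) and lamin A/C (nuclear) were loading references. Bands were quantified by densitometry and expressed as % of DMSO-treated cells, with at least triplicate experiments.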

[6] = Inhibition of Wnt3A/beta-catenin signaling in human U2OS cells assessed as effect on cytoplasmic beta-catenin level at 5 uM after 24 hrs by Western blot analysis; format: cell-based; outline: as §2
[7] = Inhibition of Wnt3A/beta-catenin signaling-mediated Tcf4 transcriptional activity in human U2OS cells at 1 uM after 24 hrs by FOPglow reporter gene assay; format: cell-based
Outline: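 U2OS cells (1.0×10^5/well, 90–95% confluent) were co-transfected with TOPglow or FOPglow (0.3 µg) plus pCMV Renilla. At 20 h they were treated for 24 h with Wnt-3A conditioned medium and analogs. Firefly luciferase was normalized to Renilla and expressed as % of DMSO-treated samples; mean ± S.E.M of three independent experiments.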

[8] = Inhibition of Wnt3A/beta-catenin signaling in HEK293 cells after 24 hrs by firefly/renilla dual luciferase reporter gene assay relative to curcumin; format: cell-based; conditions: Homo sapiens
Outline: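 EC50s came from the HEK293T TOPglow/Renilla dual-luciferase assay with Wnt-3A conditioned medium and 24 h compound exposure (0.01–20 µM), using sigmoidal fits; three independent experiments.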

[9] = Inhibition of Wnt3A/beta-catenin signaling in HEK293 cells after 24 hrs by firefly/renilla dual luciferase reporter gene assay; format: cell-based; conditions: Homo sapiens, HEK293, 24 h; outline: as §1
HEK293T (human) = assay: Cytotoxicity against human HEK293T cells at dual luciferase reporter gene assay EC50 after 24 hrs by MTS assay
[10] = Inhibition of Wnt3A/beta-catenin signaling-mediated Tcf4 transcriptional activity in human HEK293T cells at dual luciferase reporter gene assay EC50 after 24 hrs by FOPglow reporter gene assay; design: scale not given: the % may be the effect or the level left

Row | Structure (SMILES) | activity [1] | activity [2] | activity [3] | activity [4] | inhibition [5] | inhibition [6] | inhibition [7] | fold change (FC) [8] | EC50 [9] | Activity (HEK293T (human)) | activity [10]
1 | O=C(/C=C/c1ccc(O)cc1)c1ccc(O)cc1 | 89.6% | 92.7% | 68.3% | 70.9% | – | – | – | – | – | – | –
2 | COc1cc(/C=C/C(=O)c2ccc(O)c(OC)c2)ccc1O | 115% | 112% | 69.6% | 86.9% | – | – | – | – | – | – | –
3 | O=C1/C(=C/c2ccc(F)cc2)CCC/C1=C\c1ccc(F)cc1 | 65.2% | 70.3% | 60.2% | 61.6% | – | – | – | – | – | – | –
4 | COc1ccc(/C=C2\CC/C(=C\c3ccc(OC)c(O)c3)C2=O)cc1O | 45% | 52.6% | 39.2% | 39.5% | inactive | inactive | 25.7% | 40.4 | 0.5 µM | 86.9% | 110%
5 | COc1cccc(/C=C/C(=O)/C=C(O)/C=C/c2cccc(OC)c2)c1 | 107% | 97.7% | 101% | 108% | – | – | – | – | – | – | –
6 | O=C(/C=C/c1ccc(F)c(F)c1)/C=C/c1ccc(F)c(F)c1 | 100% | 103% | 111% | 110% | – | – | – | – | – | – | –
7 | O=C1/C(=C/c2ccc(O)cc2)CCC/C1=C\c1ccc(O)cc1 | 26.9% | 51.9% | 16.7% | 26.3% | inactive | inactive | 25.7% | 25.8 | 0.8 µM | – | 85.1%
8 | O=C1/C(=C/c2ccccc2)CC/C1=C\c1ccccc1 | 41.5% | 82.7% | 18.4% | 25.3% | – | – | – | 6.7 | 3.1 µM | 83.5% | 82.9%
9 | COc1cc(/C=C2\CC/C(=C\c3ccc(O)c(OC)c3)C2=O)ccc1O | 54.1% | 91.6% | 13.3% | 37.5% | – | – | – | 3.5 | 5.9 µM | – | 90.8%
10 | COc1ccc(/C=C/C(=O)c2ccc(OC)c(OC)c2)cc1OC | 86.6% | 95% | 41.6% | 60.3% | – | – | – | – | – | – | –
11 | COc1ccc(/C=C/C(=O)/C=C(O)/C=C/c2ccc(OC)c(OC)c2)cc1OC | 70% | 102% | – | 46.5% | – | – | – | 2.5 | 8.3 µM | 41.6% | 118%
12 | O=C(/C=C(O)/C=C/c1ccc(F)c(F)c1)/C=C/c1ccc(F)c(F)c1 | 92.2% | 83.3% | 93.1% | 89.2% | – | – | – | – | – | – | –
13 | O=C(/C=C/c1ccc(O)cc1)CC(=O)/C=C/c1ccc(O)cc1 | 77.7% | 100% | 69.1% | 72.5% | – | – | – | – | – | – | –
14 | COc1ccc(/C=C/C(=O)/C=C(O)/C=C/c2ccc(OC)c(O)c2)cc1O | 110% | 99.7% | 113% | 105% | – | – | – | – | – | – | –
15 | COc1cccc(/C=C2\CCC/C(=C\c3cccc(OC)c3)C2=O)c1 | 60.7% | 93.3% | 81.5% | 72.7% | – | – | – | – | – | – | –
16 | O=C1/C(=C/c2cccc(F)c2)CCC/C1=C\c1cccc(F)c1 | 119% | 96.1% | 104% | 105% | – | – | – | – | – | – | –
17 | COc1cc(/C=C2\CCC/C(=C\c3ccc(O)c(OC)c3)C2=O)ccc1O [CYCLOVALONE] | 28.9% | 86.1% | – | 21.3% | – | – | – | 7.9 | 2.6 µM | – | 87.6%
18 | O=C1/C(=C/c2cccc(F)c2)CC/C1=C\c1cccc(F)c1 | 119% | 124% | 103% | 109% | – | – | – | – | – | – | –

Row | Structure (SMILES) | activity [1] | activity [2] | activity [3] | activity [4] | inhibition [5] | inhibition [6] | inhibition [7] | fold change (FC) [8] | EC50 [9] | Activity (HEK293T (human)) | activity [10]
19 | COc1ccc(/C=C2\CC/C(=C\c3ccc(OC)c(OC)c3)C2=O)cc1OC | 65.9% | 88.9% | 39.2% | 55.5% | – | – | – | 1.2 | 17.1 µM | – | 85.2%
20 | COc1cc(/C=C/C(=O)/C=C/c2ccc(O)c(OC)c2)ccc1O | 111% | 118% | 90.4% | 110% | – | – | – | – | – | – | –
21 | O=C(/C=C/c1ccccc1)c1ccccc1 [CHALCONE] | 90.6% | 102% | 18.9% | 69% | – | – | – | 1.9 | 11 µM | – | 112%
22 | COc1ccc(/C=C/C(=O)c2ccc(OC)c(O)c2)cc1O | 53.9% | 95.7% | 25.7% | 42% | – | – | – | 5.3 | 3.9 µM | 87.2% | 131%
23 | COc1cccc(/C=C/C(=O)/C=C/c2cccc(OC)c2)c1 | 114% | 100% | 103% | 103% | – | – | – | – | – | – | –
24 | O=C(/C=C/c1ccccc1)/C=C/c1ccccc1 | 82.7% | 93% | 77.9% | 79.7% | – | – | – | – | – | – | –
25 | O=C1/C(=C/c2ccccc2)CCC/C1=C\c1ccccc1 [2,6-DIBENZYLIDENECYCLOHEXANONE] | 49.6% | 85.8% | 39% | 40.6% | – | – | – | 10.1 | 2 µM | 100% | 90.7%
26 | O=C(/C=C(O)/C=C/c1ccccc1)/C=C/c1ccccc1 | 104% | 109% | 97.2% | 107% | – | – | – | – | – | – | –
27 | COc1cccc(/C=C2\CC/C(=C\c3cccc(OC)c3)C2=O)c1 | 72.7% | 92.3% | 61.3% | 72% | – | – | – | – | – | – | –
28 | O=C1/C(=C/c2ccc(F)c(F)c2)CC/C1=C\c1ccc(F)c(F)c1 | 73.1% | 71% | 59.5% | 60.2% | – | – | – | – | – | – | –
29 | COc1cccc(/C=C/C(=O)c2cccc(OC)c2)c1 | 108% | 107% | 72.9% | 111% | – | – | – | – | – | – | –
30 | O=C(/C=C/c1ccc(F)c(F)c1)c1ccc(F)c(F)c1 | 112% | 117% | 59.1% | 90.2% | – | – | – | – | – | – | –
31 | COc1ccc(/C=C2\CCC/C(=C\c3ccc(OC)c(OC)c3)C2=O)cc1OC | 64.3% | 97.7% | 40.8% | 62.8% | – | – | – | 1.3 | 15.9 µM | 62.1% | 104%
32 | O=C1/C(=C/c2ccccc2F)CCC/C1=C\c1ccccc1F | 21.9% | 57.7% | 20.9% | 14.5% | – | – | – | 22.8 | 0.9 µM | 87% | 93%
33 | O=C1/C(=C/c2ccc(F)c(F)c2)CCC/C1=C\c1ccc(F)c(F)c1 | 126% | 94.5% | 114% | 118% | – | – | – | – | – | – | –
34 | COc1ccc(/C=C/C(=O)/C=C/c2ccc(OC)c(OC)c2)cc1OC | 108% | 107% | 103% | 109% | – | – | – | – | – | – | –
35 | O=C1/C(=C/c2ccccc2F)CC/C1=C\c1ccccc1F | 75.7% | 80% | 72.8% | 85.3% | – | – | – | – | – | – | –
36 | O=C1/C(=C/c2ccc(F)cc2)CC/C1=C\c1ccc(F)cc1 | 112% | 120% | 108% | 105% | – | – | – | – | – | – | –

— ChEMBL document CHEMBL3102846 (Eur J Med Chem, 2014)
